From ChEMBL document CHEMBL4390691, “Discovery of 1,3-dihydro-2H-imidazo[4,5-c]quinolin-2-ones based novel, potent and PI3Kδ selective inhibitors” (Bioorg Med Chem Lett, 2019)
Activity calls are given as the source filed them. No cut-off for these calls is given here.

Legend:
CYP2D6 = CYP2D6 (Homo sapiens, UniProt P10635); assay: Inhibition of CYP2D6 in human liver microsomes at 10 uM using testosterone/dextromethorphan as probe substrate measured after 10 mins relative to control; format: ADME
Chain of CYP2D6 (P10635 whole entry): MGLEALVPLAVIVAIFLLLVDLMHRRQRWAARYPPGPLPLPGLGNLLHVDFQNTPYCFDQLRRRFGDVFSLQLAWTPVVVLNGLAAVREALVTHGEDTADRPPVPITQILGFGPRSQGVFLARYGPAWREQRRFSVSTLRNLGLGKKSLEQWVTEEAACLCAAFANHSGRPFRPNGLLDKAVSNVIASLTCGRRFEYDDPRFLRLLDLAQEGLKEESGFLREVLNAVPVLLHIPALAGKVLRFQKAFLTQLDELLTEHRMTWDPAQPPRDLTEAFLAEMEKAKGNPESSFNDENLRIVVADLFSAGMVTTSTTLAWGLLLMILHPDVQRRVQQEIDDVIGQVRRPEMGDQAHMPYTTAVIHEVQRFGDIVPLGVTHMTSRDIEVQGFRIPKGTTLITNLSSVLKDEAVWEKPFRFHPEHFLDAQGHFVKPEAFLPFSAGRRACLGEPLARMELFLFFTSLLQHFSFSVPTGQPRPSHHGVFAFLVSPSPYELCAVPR

Mus musculus [1] = assay: Antiarthritic activity in complete Freund's adjuvant-induced DBA1/J mouse arthritis model assessed as inhibition in clinical arthritis score at 30 mg/kg, po […] relative to control; format: functional, organism-based
In short: (§1)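 Male DBA1j mice had arthritis induced with a collagen mixture and were enrolled once clinical signs appeared. Animals were split into four groups of eight: vehicle, a positive control and two doses of test compound. Treatment ran four weeks. The read-out was percentage inhibition of clinical arthritis score versus the vehicle group.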

[2] = Oral bioavailability in C57BL/6J mouse at 3 mg/kg measured up to 30 hrs by LC-MS/MS analysis; format: ADME, organism-based; conditions: in vivo
In short: (§2)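 Male C57BL/6J mice (n = 6) received single doses of 3 mg/kg po or 1 mg/kg iv. Plasma concentrations were measured by LC-MS. Values are mean ± SD. Oral bioavailability (%F) was calculated from the ratio to iv AUC.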

[3] = Clearance in C57BL/6J mouse at 1 mg/kg, iv measured up to 30 hrs by LC-MS/MS analysis; format: ADME, organism-based; conditions: in vivo; in short: as §2
[4] = target: Phosphatidylinositol 4,5-bisphosphate 3-kinase catalytic subunit gamma isoform (Homo sapiens, UniProt P48736); assay: Inhibition of human PI3Kgamma using PIP2 as substrate after 1 hr
Chain of Phosphatidylinositol 4,5-bisphosphate 3-kinase catalytic subunit gamma isoform (P48736 whole entry, canonical isoform): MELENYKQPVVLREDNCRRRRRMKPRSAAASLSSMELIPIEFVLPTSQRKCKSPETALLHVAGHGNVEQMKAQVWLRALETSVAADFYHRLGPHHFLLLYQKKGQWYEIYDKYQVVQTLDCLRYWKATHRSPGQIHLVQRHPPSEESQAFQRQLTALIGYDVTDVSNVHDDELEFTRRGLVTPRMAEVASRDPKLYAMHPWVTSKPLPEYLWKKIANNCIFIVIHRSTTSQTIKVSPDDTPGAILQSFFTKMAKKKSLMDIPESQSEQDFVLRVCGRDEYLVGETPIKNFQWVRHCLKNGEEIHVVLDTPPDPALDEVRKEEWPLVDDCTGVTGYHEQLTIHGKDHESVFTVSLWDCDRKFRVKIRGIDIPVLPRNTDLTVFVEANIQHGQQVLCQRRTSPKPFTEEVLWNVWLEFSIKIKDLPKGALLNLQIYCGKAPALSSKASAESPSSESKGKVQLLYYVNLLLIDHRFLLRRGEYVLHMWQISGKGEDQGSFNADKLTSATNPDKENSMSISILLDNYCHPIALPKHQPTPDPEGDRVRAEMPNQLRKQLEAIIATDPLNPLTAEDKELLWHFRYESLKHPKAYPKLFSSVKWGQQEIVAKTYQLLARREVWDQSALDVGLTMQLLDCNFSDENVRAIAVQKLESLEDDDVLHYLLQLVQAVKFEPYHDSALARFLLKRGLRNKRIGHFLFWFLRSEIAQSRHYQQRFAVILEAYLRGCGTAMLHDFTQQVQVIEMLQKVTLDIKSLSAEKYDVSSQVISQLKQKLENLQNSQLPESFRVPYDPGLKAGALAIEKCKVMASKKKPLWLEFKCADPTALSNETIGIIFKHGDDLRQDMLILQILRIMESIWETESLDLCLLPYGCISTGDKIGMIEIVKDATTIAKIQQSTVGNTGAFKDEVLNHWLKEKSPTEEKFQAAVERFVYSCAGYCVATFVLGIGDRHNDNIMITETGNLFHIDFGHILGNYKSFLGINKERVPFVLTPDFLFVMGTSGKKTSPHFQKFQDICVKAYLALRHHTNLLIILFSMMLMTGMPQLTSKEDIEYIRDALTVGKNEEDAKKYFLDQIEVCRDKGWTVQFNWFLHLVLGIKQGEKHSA

[5] = Toxicity in DBA1/J mouse assessed as reduction in body weight at 30 mg/kg, po administered for […] measured thrice per week; format: organism-based; conditions: in vivo
In short: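 The model was collagen-induced arthritis in male DBA1j mice, with eight per group and four weeks of treatment. Body weight was recorded three times weekly as a marker of treatment-related side effects.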

Mus musculus [6] = assay: Antiarthritic activity in complete Freund's adjuvant-induced DBA1/J mouse arthritis model assessed as inhibition in clinical arthritis score at 10 mg/kg, po administered […] relative to control; format: functional, organism-based; in short: as §1
[7] = target: Phosphatidylinositol 4,5-bisphosphate 3-kinase catalytic subunit alpha isoform (Homo sapiens, UniProt P42336); assay: Inhibition of human PI3Kalpha using PIP2 as substrate after 1 hr
Chain of Phosphatidylinositol 4,5-bisphosphate 3-kinase catalytic subunit alpha isoform (P42336 whole entry, looked up, canonical isoform): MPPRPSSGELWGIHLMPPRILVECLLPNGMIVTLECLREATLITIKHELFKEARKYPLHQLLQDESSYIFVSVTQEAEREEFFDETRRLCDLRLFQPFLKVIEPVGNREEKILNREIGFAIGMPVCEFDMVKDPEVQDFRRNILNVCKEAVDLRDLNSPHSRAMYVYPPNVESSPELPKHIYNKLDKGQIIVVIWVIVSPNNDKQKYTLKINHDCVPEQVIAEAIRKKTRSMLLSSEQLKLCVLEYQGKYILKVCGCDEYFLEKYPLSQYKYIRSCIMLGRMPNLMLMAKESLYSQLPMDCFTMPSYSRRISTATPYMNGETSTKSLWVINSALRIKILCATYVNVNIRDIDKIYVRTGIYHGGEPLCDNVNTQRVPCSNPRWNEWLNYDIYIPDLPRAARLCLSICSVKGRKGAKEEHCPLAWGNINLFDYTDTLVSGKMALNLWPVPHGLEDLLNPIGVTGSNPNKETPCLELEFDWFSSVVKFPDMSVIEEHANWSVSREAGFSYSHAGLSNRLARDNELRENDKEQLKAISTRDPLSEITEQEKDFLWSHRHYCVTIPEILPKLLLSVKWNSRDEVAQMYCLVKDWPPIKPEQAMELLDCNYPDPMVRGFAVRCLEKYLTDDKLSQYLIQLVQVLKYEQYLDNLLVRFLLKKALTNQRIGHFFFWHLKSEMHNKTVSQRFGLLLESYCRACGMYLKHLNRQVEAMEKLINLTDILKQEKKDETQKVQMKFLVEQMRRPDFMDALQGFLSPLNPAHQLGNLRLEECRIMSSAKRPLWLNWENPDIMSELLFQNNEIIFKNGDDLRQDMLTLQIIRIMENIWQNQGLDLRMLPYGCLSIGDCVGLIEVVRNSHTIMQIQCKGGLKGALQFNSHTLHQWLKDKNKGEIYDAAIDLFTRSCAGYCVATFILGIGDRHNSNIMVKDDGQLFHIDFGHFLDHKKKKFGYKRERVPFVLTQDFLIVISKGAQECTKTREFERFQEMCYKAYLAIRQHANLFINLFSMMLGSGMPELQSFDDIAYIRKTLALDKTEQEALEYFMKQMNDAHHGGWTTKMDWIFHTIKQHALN

[8] = AUC (0 to infinity) in C57BL/6J mouse 1 mg/kg, iv measured up to 30 hrs by LC-MS/MS analysis; format: ADME, organism-based; set-up: dose 1 mg/kg, time infinity, route intravenous; conditions: in vivo
In short: (§3)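 Single-dose PK in male C57BL/6J mice (n = 6), dosed 1 mg/kg iv or 3 mg/kg orally. Plasma drug levels were measured by LC-MS, and PK parameters (Tmax, Cmax, t1/2, Cl, AUC, %F) were derived. Values are given as mean ± SD. Oral bioavailability was calculated against the iv AUC.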

[9] = target: Voltage-gated inwardly rectifying potassium channel KCNH2 (Homo sapiens, UniProt Q12809); assay: Inhibition of human ERG
CYP2C9 = CYP2C9 (Homo sapiens, UniProt P11712); assay: Inhibition of CYP2C9 in human liver microsomes at 10 uM using testosterone/dextromethorphan as probe substrate measured after 10 mins relative to control; format: ADME
Chain of CYP2C9 (P11712 whole entry): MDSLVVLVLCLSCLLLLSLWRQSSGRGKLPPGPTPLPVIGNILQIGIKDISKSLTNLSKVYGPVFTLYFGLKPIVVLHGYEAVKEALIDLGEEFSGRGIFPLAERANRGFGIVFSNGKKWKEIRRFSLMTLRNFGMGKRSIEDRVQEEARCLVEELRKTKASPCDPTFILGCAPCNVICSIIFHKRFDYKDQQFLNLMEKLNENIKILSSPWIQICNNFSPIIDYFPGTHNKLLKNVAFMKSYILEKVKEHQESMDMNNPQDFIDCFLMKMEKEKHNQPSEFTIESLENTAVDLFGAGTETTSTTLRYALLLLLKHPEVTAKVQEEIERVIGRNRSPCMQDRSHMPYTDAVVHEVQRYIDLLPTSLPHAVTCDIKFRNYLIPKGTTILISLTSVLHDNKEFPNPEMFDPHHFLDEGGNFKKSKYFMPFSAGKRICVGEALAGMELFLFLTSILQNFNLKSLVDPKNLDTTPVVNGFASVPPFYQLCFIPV

[10] = AUC (0 to infinity) in C57BL/6J mouse 3 mg/kg, po measured up to 30 hrs by LC-MS/MS analysis; format: ADME, organism-based; set-up: dose 3 mg/kg, route oral, time infinity; conditions: in vivo; in short: as §3
CYP1A2 = target: T1, CYP1A2 (Homo sapiens, UniProt P05177); assay: Inhibition of CYP1A2 in human liver microsomes at 10 uM using testosterone/dextromethorphan as probe substrate measured after 10 mins relative to control; format: ADME
T1 sequence (P05177 whole entry): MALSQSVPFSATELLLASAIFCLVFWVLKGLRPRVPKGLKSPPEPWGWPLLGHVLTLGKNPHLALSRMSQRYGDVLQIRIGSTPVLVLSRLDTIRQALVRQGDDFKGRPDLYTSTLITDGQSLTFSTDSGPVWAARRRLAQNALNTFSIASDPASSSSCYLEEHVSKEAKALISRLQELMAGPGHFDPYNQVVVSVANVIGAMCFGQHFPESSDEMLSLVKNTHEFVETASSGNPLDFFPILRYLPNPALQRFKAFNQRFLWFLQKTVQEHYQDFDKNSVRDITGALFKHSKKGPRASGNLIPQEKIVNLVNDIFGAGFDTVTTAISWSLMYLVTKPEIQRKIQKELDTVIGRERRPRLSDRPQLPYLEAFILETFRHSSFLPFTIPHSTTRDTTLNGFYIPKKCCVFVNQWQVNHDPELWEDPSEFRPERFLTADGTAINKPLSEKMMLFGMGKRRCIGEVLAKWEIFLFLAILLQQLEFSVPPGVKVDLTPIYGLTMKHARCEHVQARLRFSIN

[11] = Tmax in C57BL/6J mouse at 3 mg/kg, po measured up to 30 hrs by LC-MS/MS analysis; format: ADME, organism-based; conditions: in vivo; in short: as §2
Homo sapiens [12] = species: Homo sapiens; assay: Selectivity ratio of IC50 for human PI3Kalpha to IC50 for human PI3Kdelta
In short: (§4)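 IC50s for the PI3K α, β, γ and δ isoforms came from a commercial PI3K inhibitory activity assay kit. Each IC50 is the mean of at least two experiments. The ratio is the α, β or γ IC50 divided by the δ IC50.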

TMD8 [13] = assay: Antitumor activity against human TMD8 cells xenografted in SCID mouse assessed as decrease in tumor volume at 30 mg/kg/day, po QD for 16 days and measured every alternate day; format: functional; conditions: 384 h
In short: (§5)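 Male SCID mice were inoculated with TMD-8 cells. Oral doses of 3, 10 and 30 mg/kg/day were given. The efficacy endpoint was inhibition of tumor volume relative to the vehicle (untreated) group.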

[14] = target: Phosphatidylinositol 4,5-bisphosphate 3-kinase catalytic subunit beta isoform (Homo sapiens, UniProt P42338); assay: Inhibition of human PI3Kbeta using PIP2 as substrate after 1 hr
Chain of Phosphatidylinositol 4,5-bisphosphate 3-kinase catalytic subunit beta isoform (P42338 whole entry, canonical isoform): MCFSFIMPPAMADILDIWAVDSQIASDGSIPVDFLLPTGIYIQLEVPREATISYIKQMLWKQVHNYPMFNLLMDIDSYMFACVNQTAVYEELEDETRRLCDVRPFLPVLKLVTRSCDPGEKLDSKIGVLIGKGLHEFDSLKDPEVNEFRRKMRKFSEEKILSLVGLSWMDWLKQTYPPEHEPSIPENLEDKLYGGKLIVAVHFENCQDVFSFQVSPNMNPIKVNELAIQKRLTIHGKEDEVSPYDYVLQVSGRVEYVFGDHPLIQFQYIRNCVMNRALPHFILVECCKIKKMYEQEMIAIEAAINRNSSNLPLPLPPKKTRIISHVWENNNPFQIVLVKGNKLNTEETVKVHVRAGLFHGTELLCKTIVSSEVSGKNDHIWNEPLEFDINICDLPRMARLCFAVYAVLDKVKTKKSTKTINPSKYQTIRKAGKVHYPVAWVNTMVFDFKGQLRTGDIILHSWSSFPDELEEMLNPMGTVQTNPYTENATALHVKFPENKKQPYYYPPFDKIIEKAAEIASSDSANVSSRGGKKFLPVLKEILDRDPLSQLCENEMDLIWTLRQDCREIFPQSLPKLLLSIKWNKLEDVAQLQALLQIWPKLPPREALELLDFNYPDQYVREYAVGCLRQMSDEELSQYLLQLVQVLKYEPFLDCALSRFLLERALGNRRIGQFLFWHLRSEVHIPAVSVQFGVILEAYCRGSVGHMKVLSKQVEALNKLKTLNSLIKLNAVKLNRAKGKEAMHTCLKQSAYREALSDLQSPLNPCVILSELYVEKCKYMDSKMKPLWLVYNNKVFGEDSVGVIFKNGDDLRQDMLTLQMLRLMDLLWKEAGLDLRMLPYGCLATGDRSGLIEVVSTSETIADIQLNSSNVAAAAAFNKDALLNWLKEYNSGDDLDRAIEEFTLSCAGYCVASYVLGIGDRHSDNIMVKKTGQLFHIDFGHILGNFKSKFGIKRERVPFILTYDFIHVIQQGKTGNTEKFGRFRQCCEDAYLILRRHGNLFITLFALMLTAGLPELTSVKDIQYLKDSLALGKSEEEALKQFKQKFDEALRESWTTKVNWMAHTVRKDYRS

Homo sapiens [15] = species: Homo sapiens; assay: Selectivity ratio of IC50 for human PI3Kgamma to IC50 for human PI3Kdelta; in short: as §4
TMD8 [16] = assay: Antiproliferative activity against human TMD8 cells; format: functional, cell-based
[17] = Cmax in C57BL/6J mouse at 3 mg/kg, po measured up to 30 hrs by LC-MS/MS analysis; format: ADME, organism-based; set-up: dose 3 mg/kg, route oral; conditions: in vivo; in short: as §2
Homo sapiens [18] = species: Homo sapiens; assay: Selectivity ratio of IC50 for human PI3Kbeta to IC50 for human PI3Kdelta; in short: as §4
[19] = Protein binding in DBA1/J mouse plasma; format: ADME, cell-free; conditions: read-out: PPB (converted)
[20] = target: Serine/threonine-protein kinase mTOR (Homo sapiens, UniProt P42345); assay: Inhibition of mTOR (unknown origin) assessed as reduction in p70S6K phosphorylation
TMD8 [21] = assay: Antitumor activity against human TMD8 cells xenografted in SCID mouse assessed as decrease in tumor volume at 3 to 30 mg/kg/day, po QD for 16 days and measured every alternate day; format: functional, organism-based; in short: as §5
[22] = Toxicity in human TMD8 cells xenografted SCID mouse assessed as decrease in body weight at 30 mg/kg/day, po QD for 16 days; format: organism-based; conditions: in vivo, 384 h
In short: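 Male SCID mice bearing TMD-8 xenografts received oral doses of 3, 10 or 30 mg/kg/day. Body weight was recorded during treatment.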

CYP3A4 = CYP3A4 (Homo sapiens, UniProt P08684); assay: Inhibition of CYP3A4 in human liver microsomes at 10 uM using testosterone/dextromethorphan as probe substrate measured after 10 mins relative to control; format: ADME
Chain of CYP3A4 (P08684 whole entry): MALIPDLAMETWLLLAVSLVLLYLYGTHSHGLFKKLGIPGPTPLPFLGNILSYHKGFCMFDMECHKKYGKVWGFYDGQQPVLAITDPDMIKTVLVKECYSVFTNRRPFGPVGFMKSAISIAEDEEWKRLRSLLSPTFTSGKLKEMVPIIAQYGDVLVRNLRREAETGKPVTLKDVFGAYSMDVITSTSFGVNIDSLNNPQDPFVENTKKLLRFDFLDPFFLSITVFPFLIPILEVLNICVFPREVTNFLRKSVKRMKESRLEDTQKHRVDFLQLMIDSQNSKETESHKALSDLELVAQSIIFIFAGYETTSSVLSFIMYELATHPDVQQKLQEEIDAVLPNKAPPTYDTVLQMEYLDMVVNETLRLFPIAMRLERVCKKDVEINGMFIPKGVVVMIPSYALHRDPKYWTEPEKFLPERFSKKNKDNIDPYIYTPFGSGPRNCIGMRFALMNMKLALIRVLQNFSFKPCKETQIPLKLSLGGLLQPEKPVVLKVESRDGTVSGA

For `COc1ccc(Cn2c(=O)n(C)c3c4cc(-c5cnc(OC)c(NS(C)(=O)=O)c5)ccc4ncc32)cc1`, the inhibition at 10 min, 10 µM (CYP2D6) was < 10%, the inhibition (Mus musculus [1]) was “Active” and the bioavailability [2] was 68.9%. For the same compound, the clearance [3] was 8.24 mL/min/kg, the IC50 [4] was 112 nM and the Activity [5] was “Non-Toxic”. For the same compound, the inhibition (Mus musculus [6]) was “Active”, the IC50 [7] was 891 nM and the AUC [8] was 1850 ng·h/mL. For the same compound, the IC50 [9] was > 30000 nM, the inhibition at 10 min, 10 µM (CYP2C9) was < 10% and the AUC [10] was 3830 ng·h/mL. The inhibition at 10 min, 10 µM (CYP1A2) was < 10%, the Tmax [11] was 15 min and the Ratio IC50 (Homo sapiens [12]) was 469. The inhibition in vivo at 30 mg/kg/day (TMD8 [13]) was 100%, the IC50 [14] was 589 nM and the Ratio IC50 (Homo sapiens [15]) was 59. It also gave an IC50 (TMD8 [16]) of 340 nM, a Cmax [17] of 1280 ng/mL and a Ratio IC50 (Homo sapiens [18]) of 310. For the same compound, the fraction unbound [19] was 0.11, the IC50 [20] was > 1000 nM and the Activity (TMD8 [21]) was “Dose-dependent effect”. For the same compound, the Activity [22] was “Non-Toxic” and the inhibition at 10 min, 10 µM (CYP3A4) was < 10%.
